# From PubChem BioAssay
# An excerpt weighted towards active compounds, which were near 2.1% of everything screened.
# PABP1 MLLE inh: blocks PAM2 peptide binding to the PABP1 MLLE domain; inhibition, % at 20 µM; AID 588489; GST-MLLE / FITC-PAM2 fluorescence polarization; P11940; hit rate 0.36% among 360,000; in the data active means inhibition above about 35%, passing the limit was not always enough;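 further: plate controls were DMSO wells with GST-MLLE for no effect and wells lacking GST-MLLE protein for full effect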
# PABP FP inh: PABP-poly(A) binding inhibition | P11940 | PABP-poly(A) RNA binding, fluorescence polarization | inhibition, % at 35 µM | hit rate 1% among 290,000 | AID 2014;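 further: calls also rest on retests at 20 µM and on dose response follow-up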
# ZTA counter: blocks Epstein-Barr virus ZTA, an EBNA-1 counter-screen; P03206; ZTA-DNA binding, fluorescence polarization; inhibition, % at 11 µM; hit rate 0.15% among 320,000; in the data active means inhibition above about 33%
# Target sequence (P03206 whole entry, looked up): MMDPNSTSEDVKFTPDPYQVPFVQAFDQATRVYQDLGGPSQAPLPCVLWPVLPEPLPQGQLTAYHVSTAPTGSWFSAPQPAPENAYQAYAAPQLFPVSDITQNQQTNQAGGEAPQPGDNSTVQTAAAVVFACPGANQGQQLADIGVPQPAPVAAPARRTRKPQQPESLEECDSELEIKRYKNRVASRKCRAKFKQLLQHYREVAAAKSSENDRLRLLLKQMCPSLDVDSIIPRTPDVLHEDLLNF
# EBNA-1 inh: blocks EBNA-1 binding to DNA; hit rate 0.34% among 300,000; EBNA-1 DNA binding, fluorescence polarization; AID 1950; inhibition, % at 14.8 µM; in the data active means inhibition above about 28%
# eIF4H FP inh: inhibitors of RNA binding by human eIF4H; Q15056; eIF4H fluorescence polarization binding assay; inhibition, % at 35 µM; hit rate 0.94% among 290,000;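 further: calls also rest on retests at 20 µM and on dose response follow-up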
# NS3 helicase inh: inhibitors of Hepatitis C virus NS3 helicase; hit rate 0.56% among 290,000; AID 1800; inhibition, % at 10.9 µM; NS3 helicase DNA unwinding, Cy5 molecular beacon fluorescence;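 active means inhibition above the mean of all tested compounds plus 3 SD, set per campaign, cut at about 35% in these data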;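 further: 0% = DMSO wells and 100% = thioflavine S control wells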
#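 Material: hepatitis C virus NS3 helicase domain fragment enzyme; measured by: Cy5 fluorescence, 0 and 60 min reads; control set: DMSO and thioflavine S; incubation: 60 min unwinding reaction at 25 °C after ATP addition; read-out basis: % inhibition from 60/0 min fluorescence ratio, DMSO 0%, thioflavine S 100%; repeats: singlicate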
# EBNA-1 inh conf: EBNA-1 (EBV) inhibition, confirmation; hit rate 35% among 830; Recombinant EBNA-1 DBD, Cy5-DNA fluorescence polarization; shares compounds with EBNA-1 inh; inhibition, % at 14.8 µM;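 active means mean inhibition across replicates above a set limit taken from the earlier primary screen, cut at about 28% in these data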;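 further: plate controls were EBNA-1 protein with DMSO for no effect and wells lacking EBNA-1 for full effect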
# ZTA DNA inh trip: ZTA (EBV) inhibition, triplicate counter-screen; shares compounds with EBNA-1 inh; Zta-ZRE DNA binding, Cy5 fluorescence polarization; inhibition, % at 11.1 µM; 830 tested, under 10 active; AID 2328;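 active means mean inhibition over triplicates above a set limit taken from the primary EBNA-1 screen, cut at about 37% in these data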;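 further: purified full length Zta protein with Cy5 labeled ZRE DNA probe; 0% = Zta with DMSO and 100% = wells lacking Zta protein; inhibitors lower polarization by freeing the labeled DNA probe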
# The depositor's hits bear a star; / = no result given. Unless noted, how the calls were made is not given here.
SMILES,PABP1 MLLE inh,PABP FP inh,ZTA counter,EBNA-1 inh,eIF4H FP inh,NS3 helicase inh,EBNA-1 inh conf,ZTA DNA inh trip
CCCn1c2ccc(F)cc2c2nnc(SCCN3CCOCC3)nc21,16.4,4.8,/,/,-7.5,-1.7,/,/
Cc1noc(C)c1NC(=O)N(C)C[C@H]1Oc2c(NC(=O)Nc3ccccc3)cccc2C(=O)N([C@H](C)CO)C[C@@H]1C,3.3,/,/,/,/,/,/,/
CCn1c(O)c(/C=C2\C=Nc3ccccc32)sc1=O,-4.4,-4.8,-6.7,28.2*,1.6,-9.5,13.8,9.3
O=C(CSC1=NS(=O)(=O)c2cc(Cl)ccc2N1)c1ccc(Cl)cc1,-34.1,/,5.8,-4.9,/,/,/,/
CCOc1ccc(-n2nnc3c(=O)n(CC(=O)N4CCCc5ccccc54)cnc32)cc1,-0.6,-14.8,3.9,5.6,-12.0,3.2,/,/
Cc1[nH]c2ccccc2c1C(c1ccncc1)N1CCN(c2ccc(F)cc2)CC1 (configuration not stated),-6.2,-7.4,13.0,-3.5,-8.1,7.6,/,/
COc1n[nH]c(C(=O)Nc2nc3ccccc3s2)c1[N+](=O)[O-],0.5,12.7,0.0,33.6*,-7.9,6.2,-0.4,-2.8
Cc1cc(C)c2c(-n3cccc3)c(C(=O)NNS(=O)(=O)c3ccc(Cl)cc3)sc2n1,-6.3,8.3,2.6,29.5*,-0.1,14.1,1.7,0.7
CCO/C(=C/c1sc2ccc(OC)cc2[n+]1CCCS(=O)(=O)[O-])CC,26.8,15.6,-21.4,-11.3,-4.4,0.3,/,/
CC(=O)C1=C(O)C(=O)N(CCCn2ccnc2)C1c1ccc(Br)cc1 (configuration not stated),1.0,6.8,11.0,39.7*,-2.1,3.1,9.2,6.1
COc1ccc(N2CCN(S(C)(=O)=O)CC2)cc1,6.3,2.0,-5.5,2.9,6.2,24.8,/,/
CC(=O)C1=C(O)C(=O)N(c2ccc(C(=O)O)cc2)C1c1ccc([N+](=O)[O-])cc1 (configuration not stated),2.7,14.5,-9.8,-4.9,5.4,-0.7,/,/
Cc1ccc(C)c(CC(=O)N2CCCC(c3cc(C(=O)Nc4ccc5c(c4)OCO5)no3)C2)c1 (configuration not stated),8.8,/,/,/,/,/,/,/
O=C1C[C@H](NC(=O)OCc2ccccc2)CO1,6.6,/,-26.0,/,/,/,/,/
CCCCCNC(=O)c1c[nH]c2ccc(S(=O)(=O)N3CCC4(CC3)OCCO4)cc2c1=O,2.5,-1.0,5.0,28.7*,0.2,0.8,4.2,2.1
COc1ccc(S(=O)(=O)NNC(=O)c2cc3c4ccccc4n(C)c3s2)cc1,-6.1,1.6,-8.0,31.7*,-10.7,-1.0,18.1,3.4
Cc1cccc(NC(=O)CN2C(=O)S/C(=C\c3cc(C)n(C)c3C)C2=O)c1,-12.7,-5.0,14.7,29.5*,11.7,14.8,10.1,-7.2
CCNC(=S)N1CCN(Cc2ccc3c(c2)OCO3)CC1,-105.8,-8.1,-2.7,-10.1,-8.7,-13.9,/,/
COC(=O)c1ccccc1OCC(=O)NC1CCCCC1,2.5,0.0,10.8,-4.0,7.9,1.4,/,/
CC(=O)N1CCN(C(=O)c2c(-c3ccccc3)noc2C)CC1,-19.3,/,-9.4,/,/,/,/,/
O=C(NNC(=O)C1CCN(S(=O)(=O)c2ccc(Cl)cc2)CC1)c1ccc(S(=O)(=O)N2CCCCC2)cc1,-6.0,-4.4,30.0,31.3*,6.6,1.7,18.4,-6.8
CN(c1ccc(OCC(=O)Nc2nc3ccccc3s2)cc1)S(=O)(=O)c1ccccc1,-7.4,8.7,11.8,46.6*,-12.4,-0.6,23.1,8.4
C#CCN(Cc1ccco1)C(=O)c1cc(COc2ccc(F)cc2Cl)on1,-4.3,-3.4,6.9,-8.7,-12.8,-0.9,/,/
Cc1cc(C(=O)CN2C(=O)NC3(CCCc4sccc43)C2=O)c(C)n1-c1ccc(Cl)cc1 (configuration not stated),4.5,-18.4,-3.6,33.8*,10.8,-2.9,17.2,-11.5
CCCc1cc(=O)[nH]c(SCC(=O)c2ccc(S(=O)(=O)N3CCCC3)cc2)n1,28.8,-9.8,1.8,-16.0,-8.8,0.7,/,/
